Assay outcomes deposited in PubChem BioAssay by several laboratories.
Env fusion inh: HIV envelope-mediated fusion inhibition | 360,000 tested, 1.1% active | inhibition, % at 12.3 µM | HeLa-JRFL Env/CEM21 cell fusion, luciferase | AID 651610;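 active means mean replicate inhibition score of at least 50 and every replicate individually at or above 50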;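 further: 0% = plate neutral controls and 100% = maraviroc near 300 nM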
GalR3 antag: blocks the human galanin receptor 3; 360,000 tested, 0.44% active; inhibition, % at 3 µM; O60755; HEK293 GalR3-CNG cAMP membrane potential fluorescence; galR3 body fused to GalR1 C-terminus;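 active means inhibition above the screen-wide average plus 3 SD, cut at about 13% in these data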;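 further: forskolin and galanin both at EC90 stimulate the cells; cAMP rise reported by CNG channel membrane potential dye signal; 0% = forskolin plus galanin with DMSO and 100% = forskolin alone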
V-ATPase pH: yeast V-ATPase proton transport regulation by pHLuorin; S. cerevisiae, pHLuorin cytosolic pH fluorescence; response, % at 10 µM; 350,000 tested, 0.37% active; in the data active means response mostly above about 7.3%, no sharp cut-off; inactive means mostly below about 5.4%; further: actives read high
NR2E3 ag-1: activates human photoreceptor nuclear receptor NR2E3. Q9Y5X4. GST-NR2E3/biotin-RetCOR TR-FRET, 1536-well. inhibition of corepressor binding, % at 4.78 µM. 320,000 tested, 0.12% active;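 active means percent inhibition above the cutoff of mean plus 3 SD of all tested compounds, set per screening campaign, cut at about 20% in these data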;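 further: 0% = DMSO wells and 100% = biotin wells as full block of FRET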
Target sequence (Q9Y5X4 whole entry, looked up): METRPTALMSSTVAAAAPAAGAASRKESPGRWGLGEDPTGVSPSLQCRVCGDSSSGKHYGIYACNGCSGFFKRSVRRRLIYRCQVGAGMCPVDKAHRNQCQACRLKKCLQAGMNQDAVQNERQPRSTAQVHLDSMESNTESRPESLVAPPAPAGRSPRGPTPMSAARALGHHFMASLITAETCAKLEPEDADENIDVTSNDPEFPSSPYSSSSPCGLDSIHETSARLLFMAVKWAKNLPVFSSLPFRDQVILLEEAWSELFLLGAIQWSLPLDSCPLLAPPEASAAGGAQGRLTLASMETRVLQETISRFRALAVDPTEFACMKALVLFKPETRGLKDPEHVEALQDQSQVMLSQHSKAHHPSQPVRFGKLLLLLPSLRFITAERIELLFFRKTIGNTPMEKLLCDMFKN
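Material: NR2E3–RetCOR corepressor complex | Quantity: 1.35 nM GST-tagged NR2E3 final | Schedule: 5 h at 4 °C | Replication: Singlicate compound wells | Reagent: RetCOR corepressor, biotinylated, 7 nM | Controls: Biotin wells as high control, 0.6% DMSO wells as low control | Signal: TR-FRET, Eu(K)-anti-GST donor, streptavidin-D2 acceptor, ex 340, em 617/671 nm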
NR2E3 ag-2: human photoreceptor-specific nuclear receptor agonism; Q9Y5X4; CHO-S Gal4-NCOR/VP16-NR2E3 two-hybrid, luciferase; inhibition of corepressor binding, % at 3.98 µM; AID 602229; 360,000 tested, 0.35% active;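 active means inhibition above the mean of all tested compounds plus 3 SD, cut at about 70% in these data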;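 further: 0% = DMSO with NR2E3 transfected cells and 100% = cells lacking NR2E3 construct; higher means lower luciferase signal from less NR2E3 corepressor binding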
FXN GAA850 act: increases GAA850 frataxin promoter reporter activity; AID 540364; activation, % at 6 µM; 360,000 tested, 0.56% active; HEK293 lucGAA850 FXN promoter luciferase reporter, 24 h; percent of 10 µM SAHA response;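 active means activation above the average of all compounds screened plus 3 SD, cutoff fixed separately per campaign, cut at about 7.5% in these data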;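 further: 0% = DMSO wells and 100% = 10 µM SAHA wells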
* marks the source's active call; other numbers are inactive results; · = no result given; [ ] = another dose, or the depositor's remark. Rows were chosen to be rich in hits. Some 2.2% of all compounds tested hit in one or more screens of this group.

SMILES	Env fusion inh	GalR3 antag	V-ATPase pH	NR2E3 ag-1	NR2E3 ag-2	FXN GAA850 act
Cc1cccc(OCC(=O)Oc2ccc(Cl)cc2)c1	-6	-5	2	1	1	0
O=S(=O)(NCc1ccccc1)c1ccc(Cl)cc1	-47	-1	-3	-1	-7	1
COc1ccc(S(=O)(=O)Nc2ccc3c(c2)C(=O)N([C@@H](C)CO)C[C@@H](C)[C@H](CN(C)C(=O)NC(C)C)OCCCC[C@@H](C)O3)cc1	0[16.7 µM]	·	·	·	·	·
CC(C)(C)[S@@](=O)N1Cc2cc(C(=O)N3CCOCC3)nc(-c3cccc(-c4ccccc4F)c3)c2[C@H]1CCO	-2[16.7 µM]	·	·	·	·	·
COc1ccc(CN(C)C[C@@H]2OCCCC[C@H](C)Oc3ccc(NS(=O)(=O)c4ccc(Cl)cc4)cc3C(=O)N([C@H](C)CO)C[C@@H]2C)cc1	12[16.7 µM]	·	·	·	·	·
COc1ccc2ncn(-c3ccccc3)c2c1	68*	-3	2	-3	-9	-4
Cc1ccc(C)c(OCc2ccc(C(=O)NN)o2)c1	9	5	0	2	-19	-3
CCOC(=O)C1CCCN(C(=O)c2ccc(OC)cc2)CC1 (stereo not drawn)	-40	-2	·	·	-22	0
CCS(=O)(=O)NCC[C@@H]1CC[C@H](NS(=O)(=O)c2cccc(Cl)c2)[C@H](CO)O1	7[16.7 µM]	·	·	·	·	·
O=C(c1ccccc1)c1ccc(O)cc1O	5	-3	0	0	-29	4
O=C(Nc1ccc(NC(=O)c2cccs2)cc1)c1cccs1	-29	0	-4	0	-32	3
Cc1noc(C)c1NC(=O)N(C)C[C@H]1OCCCC[C@H](C)Oc2ccc(NC(=O)c3ccccc3)cc2C(=O)N([C@H](C)CO)C[C@@H]1C	68*[16.7 µM]	·	·	·	·	·
CC(CCN1CCC(CN2C(=S)NCC2Cc2ccccc2)CC1)c1ccccc1 (stereo not drawn)	66*	-6	0	·	-12	1
CCOC(=O)[C@H]1[C@H]2COc3ccc(OC)cc3[C@@H]2N2C(=O)CN(Cc3ccc(F)cc3)C(=O)[C@@]12C	-37	11	-5	0	21	0
COc1ccc(NC(=O)N[C@@H]2C=C[C@@H](CC(=O)NC3CCCCC3)O[C@@H]2CO)cc1	-17[16.7 µM]	·	·	·	·	·
CC(C)c1cn(CC[C@H]2CC[C@@H](NC(=O)C3CCCC3)[C@H](CO)O2)nn1	8[16.7 µM]	·	·	·	·	·
Cc1ccc(S(=O)(=O)N(C)C[C@@H]2Oc3ccc(NC(=O)Cc4ccccc4)cc3CC(=O)N([C@H](C)CO)C[C@@H]2C)cc1	77*[16.7 µM]	·	·	·	·	·
CCS(=O)(=O)N1Cc2ccccc2CC1C(=O)Nc1ccc(F)cc1 (stereo not drawn)	-5	-1	-2	1	-66	3
CCCCCCCCCCCCCCCCn1cc[n+](C)c1	128*	-2	6	1	51	-7
CN(CC(=O)NCC(=O)Nc1ccc(F)cc1)CC(=O)Nc1ccc(Cl)c(C(F)(F)F)c1	·	-6	-4	·	-14	-1
CO[C@H]1CN(C)C(=O)c2cc(NC(=O)NC(C)C)ccc2OC[C@@H](C)NC[C@H]1C	9[16.7 µM]	·	·	·	·	·
O=C1CC(c2cccc([N+](=O)[O-])c2)c2ccc3ccccc3c2N1 (stereo not drawn)	93*	-3	4	-2	-10	4
Cc1cccc(S(=O)(=O)N[C@@H]2CC[C@@H](CCn3cc(-c4ccccn4)nn3)O[C@@H]2CO)c1	-1[16.7 µM]	·	·	·	·	·
O=c1c2c(nc3c(-c4ccc(Cl)cc4)c[nH]n13)CCCC2	62*	-3	-2	-1	29	-6
O=[N+]([O-])c1cccc(COc2cccc(CN3CCCC3)c2)c1	60*	-7	-3	·	0	-1
C[C@H](NC(=O)C[C@@H]1C[C@@H]2c3cc(NC(=O)Nc4ccc(C(F)(F)F)cc4)ccc3O[C@@H]2[C@@H](CO)O1)c1ccccc1	81*[16.7 µM]	·	·	·	·	·
C[C@@H]1CN([C@H](C)CO)C(=O)c2cc(C#CCc3ccccc3)cnc2O[C@H]1CN(C)Cc1cccnc1	26[16.7 µM]	·	·	·	·	·
